RORA act: RORA (human) activation. P35398. CHO-K1 Gal4-RORA LBD luciferase reporter, luminescence; percent increase over mock-subtracted basal signal. activation, % at 10 µM. 65,000 compounds, 1.5% hits. AID 560;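 active = activation above the mean of all tested compounds plus 3 SD, cut at about 49% in these data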;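 note: 0% = DMSO-treated RORA cells and 100% = added signal equal to DMSO minus mock-transfected cells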
Target sequence (P35398 whole entry, looked up, the tested form may be a part): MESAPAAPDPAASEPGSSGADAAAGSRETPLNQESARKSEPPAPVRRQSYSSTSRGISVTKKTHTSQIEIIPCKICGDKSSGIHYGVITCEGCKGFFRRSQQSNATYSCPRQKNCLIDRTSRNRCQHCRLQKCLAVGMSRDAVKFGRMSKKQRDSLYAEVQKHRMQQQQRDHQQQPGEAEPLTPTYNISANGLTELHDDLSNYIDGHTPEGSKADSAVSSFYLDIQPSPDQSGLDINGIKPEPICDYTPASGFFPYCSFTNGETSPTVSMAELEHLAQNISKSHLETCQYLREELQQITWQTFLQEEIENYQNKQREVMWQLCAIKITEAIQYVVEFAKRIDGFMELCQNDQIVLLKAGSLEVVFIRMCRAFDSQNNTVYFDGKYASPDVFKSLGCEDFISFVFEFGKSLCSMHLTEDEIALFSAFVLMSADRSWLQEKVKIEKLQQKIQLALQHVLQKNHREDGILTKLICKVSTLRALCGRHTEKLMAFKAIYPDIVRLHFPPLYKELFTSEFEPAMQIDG
MT1-MMP txn act: activates MT1-MMP transcription | HT1080 MT1-MMP promoter luciferase reporter, luminescence, overnight; stronger effect = higher value | activation factor at 10 µM | AID 750 | 86,000 compounds, 0.16% hits;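 active = activation factor of at least 2 for MT1-MMP transcription at 10 µM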
SF1 activator: activates the human nuclear receptor SF-1 | Q13285 | CHO-K1 Gal4-SF-1 LBD luciferase reporter; % increase over DMSO SF-1-specific signal | activation, % at 10 µM | 65,000 compounds, 1.9% hits | AID 522;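 active = activation above the mean activation of all tested compounds plus 3 SD, cut at about 50% in these data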
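Material: Gal4–SF-1 LBD one-hybrid luciferase reporter in CHO-K1 cells | Amount: 4,000 cells per well | Compound dosing: 10 µM single point, 1% DMSO | Schedule: 20 h compound treatment, 37 °C | Measured by: SteadyLite luciferase luminescence | Evaluation: Percent activation versus DMSO | Control set: DMSO-treated SF-1-transfected cells as negative, DMSO-treated mock-transfected cells lacking SF-1 as background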
Calb biofilm kill: kills Candida albicans biofilms; C. albicans biofilm + clotrimazole, Alamar Blue; inhibition, % at 6 µM; 85,000 compounds, 0.14% hits; AID 834;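 active = inhibition above 20%; inactive = inhibition below 20%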;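 note: preformed 24 hr biofilms exposed to compound for 48 hr; 0% = biofilm without compound and 100% = blank killed by clotrimazole plus chlorhexidine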
Mac1 fbg inh: CD11b/CD18-fibrinogen binding inhibition | P05107+P11215 | K562 CD11b/CD18 adhesion to fibrinogen, ATPlite luminescence; Mn2+ added to activate the integrin | inhibition, % at 10 µM | 93,000 compounds, 0.54% hits | AID 1497;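 active = primary inhibition of 50% or more at 10 µM, then 40% or more on retest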
CD11b adhes enh: increases human CD11b/CD18 adhesion to fibrinogen; P05107+P11215; K562 CD11b/CD18 adhesion to fibrinogen, ATPlite luminescence; activation, % at 10 µM; 93,000 compounds, 0.07% hits; AID 1499;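 active = 10 µM primary screen giving 50% or more activity, confirmed by 40% or more on retest at that dose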
Numbers without * were called inactive; · = no result shown. Shown are actives, neighbours in structure and some others; about 2.2% of the full set was active somewhere.

SMILES	RORA act	MT1-MMP txn act	SF1 activator	Calb biofilm kill	Mac1 fbg inh	CD11b adhes enh
Cc1ccc2cc(C#N)c(SCC(=O)NCC3CCCO3)nc2c1 (stereo not given)	-9.3	1.1	5.4	1.3	6.6	1.3
COc1ccc(NC(=O)c2cc(-c3cccnc3)nc3ccc(C)cc23)cc1OC	·	·	·	·	12.6	1.3
Cc1ccccc1-c1noc(-c2cccs2)n1	39.4	1.4	53.1*	7.9	7.8	-1.5
CCOC(=O)CC(=O)CSc1nc(C)cc(C)c1C#N	·	1.2	·	6.8	-8.3	-1.8
Nc1ccc(O)c(-c2nc3ccccc3s2)c1	22.3	2.1*	39.8	-3.6	0.1	64.0
CCn1c(=O)c(C(=O)Nc2nc3ccccc3[nH]2)c(O)c2ccccc21	-18.5	·	-36.8	·	96.4*	-8.2
COc1ccccc1C(=O)NNC(=S)NC(=O)c1ccco1	·	·	·	·	37.9	4.3
CCC(=O)Nc1ccc(NC(=O)c2ccc3c(c2)OCO3)cc1	·	·	·	·	-7.0	-1.5
O=C(NC(Nc1ncc(S(=O)(=O)c2ccc([N+](=O)[O-])cc2)s1)(C(F)(F)F)C(F)(F)F)c1ccc(Cl)cc1	·	·	·	·	95.9*	-5.1
Cn1c2ccccc2c(=O)c2c(=O)n(C3CCCCC3)c(-c3cccs3)nc21	·	1.1	·	4.8	-1.4	-4.2
O=C(CSc1nc(C2CCCCC2)n(-c2ccccc2)n1)NCC(F)(F)F	·	·	·	·	-7.4	4.7
CC(C)C(=O)Nc1cccc(NC(=S)NC(=O)c2ccc(Cl)cc2)c1	·	·	·	·	23.9	-3.1
Cc1ccc(-c2nnc(SCC(=O)Nc3ccc4c(c3)oc3ccccc34)n2C)c(Cl)c1	·	1.2	·	-3.8	59.9*	-8.1
CC(C)Oc1ccc(C2C(C(=O)c3ccco3)=C(O)C(=O)N2Cc2cccnc2)cc1 (stereo not given)	69.5*	1	39.3	4.8	-21.1	3.0
CCN(CC)C(=O)Oc1ccc2c(=O)c(-c3ccc(OC)cc3)c(C)oc2c1	60.4*	1.2	31.3	0.3	-9.5	-1.5
COc1ccc(-n2nc3cc(C)c(N)c(Br)c3n2)cc1	49.7*	1.5	64.2*	-5.8	5.6	-4.1
Brc1cccc(-c2nc(-c3ccncc3)no2)c1	47.1	1.3	60.3*	1.8	-1.2	-1.6
Clc1ccc(-c2nnc(N3CCCC3)nn2)cc1	54.6*	·	40.7	6.3	5.2	-0.9
COC(=O)Oc1ccc(/C=N/NC(=O)CSCc2ccccc2Br)cc1OC	·	·	·	·	54.0*	-5.8
CCOC(=O)C1=C(C)N(CCCCCC(=O)O)C(=O)NC1c1cccc(Cl)c1Cl (stereo not given)	·	1.2	·	·	·	·
COc1ccc(Nc2nc(C)c3ccccc3n2)cc1	55.1*	2.1*	98.7*	10.1	4.0	-4.0
Cn1c(C(=O)NCCCN2CCCC2=O)cc2c(=O)n3ccccc3nc21	19.9	1.2	-5.0	9.6	·	·
O=C(c1cc(-c2cccc(O)c2)on1)N1CCOCC1	-18.6	0.6	0.3	3.8	-9.4	0.7
O=C1OCC(CO)(CO)N=C1NNc1ccc(Cl)c(Cl)c1	·	·	·	·	11.0	1.9
CCC1=C2CC[C@H]3C(=O)NC(=O)[C@H]3[C@H]2[C@@]2(C)C(=NCC3CC3)OC(=O)N2C1=O	·	1.1	·	·	·	·
SMILES	RORA act	MT1-MMP txn act	SF1 activator	Calb biofilm kill	Mac1 fbg inh	CD11b adhes enh
Clc1ccccc1CSc1nncn1NC/C=C/c1ccccc1	·	·	·	·	-0.2	9.7
COc1ccc(CN(C(=O)CO)[C@@H](CO[Si](c2ccccc2)(c2ccccc2)C(C)(C)C)c2cccc(NC(C)=O)c2OC)cc1OC	·	1.2	·	·	·	·
COc1ccc(C(=O)NCCn2ccc3ccccc32)cc1	56.9*	1.1	58.2*	4.8	-6.5	-0.4
Cc1ccc2nc(-c3ccc(S(=O)(=O)N4CCOCC4)cc3)cn2c1	-23.7	1	-7.0	-1.1	0.2	4.2
COc1ccc2nc(N3CCCCC3)c(C#N)cc2c1	30.8	1.3	50.0*	3.7	-11.2	2.8
Cc1cc(NC(c2cccnc2)c2c(C)[nH]c3ccccc23)no1 (stereo not given)	16.5	1	-10.8	27.4*	-11.0	0.2
Cc1ccccc1-c1nc2ccccc2[nH]1	·	2*	·	-0.1	·	·
CC1(C)CC2CC(C)(CN2C(=O)COC(=O)CNC(=O)c2ccc(Cl)c(Cl)c2)C1 (stereo not given)	·	·	·	·	18.1	0.8
CCn1c(SCc2nc(-c3ccc(Cl)cc3)no2)nnc1-c1ccco1	·	1.2	·	-0.5	58.4*	-8.3
O=C(CN1CCN(Cc2ccc(Cl)cc2)C1=O)NCCCN1CCN(c2ccc(F)cc2)CC1	·	1.1	·	1.2	56.7*	-4.0
Cc1ccc(C(=O)N2CCOCC2)cc1Cl	17.2	1.3	4.1	1.0	-3.3	-4.7
CC(C)(CC(=O)O)Cc1nc(-c2ccc(Cl)cc2)no1	-0.4	1.1	62.8*	9.8	6.5	2.0
CCOC(=O)CNc1c(-c2ccccc2)nc2ccc(Cl)cn12	·	1.3	·	5.0	-7.8	-1.3
CCN(C(=O)c1ccc(C(C)(C)C)cc1)c1nnc(Cn2nnc3ccccc32)s1	-66.2	1.1	-68.6	9.2	99.2*	-10.9
CC(C)CC(=O)Nc1ccc2oc(-c3ccncc3)nc2c1	34.6	1.4	55.3*	4.0	-6.8	-0.5
CCOC(=O)C(C)Sc1nnc(NC(=O)c2cccc([N+](=O)[O-])c2C)s1 (stereo not given)	·	·	·	·	27.5	-1.7
COc1ccc(-c2ncc3ccccn23)cc1	20.9	1.2	52.8*	8.9	-1.9	-0.7
CCc1ccc(CNC(=O)c2cc3c(C)nc4ccccc4c3o2)cc1	·	·	·	3.5	93.5*	-7.5
c1ccc(CNc2ncnc3c2ncn3C2CCCCO2)cc1 (stereo not given)	68.5*	1.7	60.4*	3.8	1.8	-0.7
O=C(CCc1nc2ccccc2s1)OCc1ccccc1F	·	·	·	·	-7.7	-2.4
COC(=O)C1=C(C)N(CCCC(=O)O)C(=O)NC1c1ccccc1OS(=O)(=O)c1ccc([N+](=O)[O-])cc1 (stereo not given)	·	1.2	·	·	·	·
Cc1cc(C(=O)Nc2sc(C)c(-c3ccc(F)cc3)c2C(N)=O)no1	37.8	1.6	84.9*	2.2	7.1	-3.8
COC(=O)c1c(-c2cccnc2)csc1NC(=O)c1cc(C)on1	56.8*	1.6	79.7*	6.9	·	·
CN(C)CCNC(=O)c1cc2c(s1)-c1ccccc1OC2	·	·	·	14.8	7.6	-11.6
Cn1c(C(=O)NCc2ccc3c(c2)OCO3)cc2sccc21	4.8	1.4	14.6	-1.2	-10.3	-1.9
Cc1cc(C)cc(-c2nc(-c3ccncc3)no2)c1	42.4	1.3	90.3*	20.7*	1.1	0.4
CCOC(=O)C1=C(C)N(CCCC(=O)O)C(=O)NC1c1ccc2ccccc2c1 (stereo not given)	·	1.1	·	·	·	·
CC(=O)Cc1nsc(Nc2ccc3c(c2)OCCO3)n1	121.8*	1.7	67.4*	-6.0	-11.7	-5.1
Clc1ccccc1OCc1nnc(-c2ccccc2Br)o1	83.4*	1.6	93.5*	-0.5	6.2	-0.9

Screening results (PubChem BioAssay)
